# Results taken from ChEMBL document CHEMBL1932946, “Design, synthesis and anticonvulsant evaluation of novel N-(4-substituted phenyl)-2-[4-(substituted) benzylidene]-hydrazinecarbothio amides” (Eur J Med Chem, 2012).
# Calls of active or inactive are those of the source. No cut-off for these calls is given here.
# What was measured:
# Rattus norvegicus [1] = assay: Acute toxicity in albino Sprague-Dawley rat pilocarpine-induced status prevention model at 100 mg/kg, ip measured 1 hr post pilocarpine challenge; type: organism-based; parameters: dose 100 mg/kg, route intraperitoneal; details: in vivo
# Method in brief: (§1)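 Acute motor-impairment screen in the PISP programme, using male Sprague Dawley rats. Compound was suspended in 0.5% methyl cellulose and given i.p. at 100, 300 or 600 mg/kg. Two rats were used per dose. Behaviour was closely observed and recorded over a 4 h period at 0.25, 0.5, 1.0, 2.0 and 4.0 h. The result is scored as number toxic over number tested.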
# Mus musculus [2] = assay: Neurotoxicity in albino CF-1 mouse assessed as minimum motor impairment at 300 mg/kg, ip after 4 hrs by rotarod test; type: toxicity, organism-based; parameters: dose 300 mg/kg, route intraperitoneal; details: in vivo
# Method in brief: (§2)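 Minimal motor impairment assessed in male CF-1 albino mice (18–25 g) at 0.5 and 4 h after i.p. doses of 30, 100 and 300 mg/kg, given in 0.5% methyl cellulose. Minimum dose toxic in half or more of mice recorded.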
# [3] = Octanol-phosphate buffer partition coefficient, log P of the compound at 5 mg after 24 hrs by UV spectroscopic analysis; type: physicochemical
# Method in brief: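 5 mg compound added to 10 mL octanol plus 10 mL phosphate buffer in a stoppered tube. Mixture shaken mechanically 24 h at room temperature, then left 6 h in a separating funnel to equilibrate.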
# Mus musculus [4] = assay: Anticonvulsant activity in albino CF-1 mouse assessed as protection against 6 Hz psychomotor seizure at 100 mg/kg, ip after 0.25 hrs by minimal clonic seizure test; type: functional
# Method in brief: (§3)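 Male CF-1 albino mice (18–25 g) given compound i.p., suspended in 0.5% methyl cellulose, 100 mg/kg in screen. Four mice per time point challenged at 0.25, 0.5, 1.0, 2.0 and 4.0 h via corneal electrodes (32 mA, 3 s, 6 Hz). Protection = absence of psychomotor seizure (minimal clonic phase, automatistic behaviours). Scored as animals protected/tested.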
# Rattus norvegicus [5] = assay: Acute toxicity in albino Sprague-Dawley rat pilocarpine-induced status prevention model at 300 mg/kg, ip measured 1 hr post pilocarpine challenge; type: organism-based; parameters: dose 300 mg/kg, route intraperitoneal; details: in vivo; method in brief: as §1
# Rattus norvegicus [6] = assay: Acute toxicity in albino Sprague-Dawley rat pilocarpine-induced status prevention model at 300 mg/kg, ip measured 0.5 hrs post pilocarpine challenge; type: organism-based; parameters: dose 300 mg/kg, route intraperitoneal; details: in vivo; method in brief: as §1
# Rattus norvegicus [7] = assay: Acute toxicity in albino Sprague-Dawley rat pilocarpine-induced status prevention model at 100 mg/kg, ip measured 2 hrs post pilocarpine challenge; type: organism-based; parameters: dose 100 mg/kg, route intraperitoneal; details: in vivo; method in brief: as §1
# Rattus norvegicus [8] = assay: Acute toxicity in albino Sprague-Dawley rat pilocarpine-induced status prevention model at 600 mg/kg, ip measured 1 hr post pilocarpine challenge; type: organism-based; parameters: dose 600 mg/kg, route intraperitoneal; details: in vivo; method in brief: as §1
# Rattus norvegicus [9] = assay: Acute toxicity in albino Sprague-Dawley rat pilocarpine-induced status prevention model at 600 mg/kg, ip measured 0.5 hrs post pilocarpine challenge; type: organism-based; parameters: dose 600 mg/kg, route intraperitoneal; details: in vivo; method in brief: as §1
# Mus musculus [10] = assay: Anticonvulsant activity in albino CF-1 mouse assessed as protection against 6 Hz psychomotor seizure at 100 mg/kg, ip after 4 hrs by minimal clonic seizure test; type: functional, organism-based; parameters: dose 100 mg/kg; method in brief: as §3
# Rattus norvegicus [11] = assay: Acute toxicity in albino Sprague-Dawley rat pilocarpine-induced status prevention model at 100 mg/kg, ip measured 0.5 hrs post pilocarpine challenge; type: organism-based; parameters: dose 100 mg/kg, route intraperitoneal; details: in vivo; method in brief: as §1
# Mus musculus [12] = assay: Neurotoxicity in albino CF-1 mouse assessed as minimum motor impairment at 300 mg/kg, ip after 0.5 hrs by rotarod test; type: toxicity, organism-based; parameters: dose 300 mg/kg, route intraperitoneal; details: in vivo; method in brief: as §2
# Rattus norvegicus [13] = assay: Acute toxicity in albino Sprague-Dawley rat pilocarpine-induced status prevention model at 300 mg/kg, ip measured 2 hrs post pilocarpine challenge; type: organism-based; parameters: dose 300 mg/kg, route intraperitoneal; details: in vivo; method in brief: as §1
# Rattus norvegicus [14] = assay: Acute toxicity in albino Sprague-Dawley rat pilocarpine-induced status prevention model at 600 mg/kg, ip measured 0.25 hrs post pilocarpine challenge; type: organism-based; parameters: dose 600 mg/kg, route intraperitoneal; details: in vivo; method in brief: as §1
# Rattus norvegicus [15] = assay: Acute toxicity in albino Sprague-Dawley rat pilocarpine-induced status prevention model at 100 mg/kg, ip measured 4 hrs post pilocarpine challenge; type: organism-based; parameters: dose 100 mg/kg, route intraperitoneal; details: in vivo; method in brief: as §1
# Rattus norvegicus [16] = assay: Acute toxicity in albino Sprague-Dawley rat pilocarpine-induced status prevention model at 600 mg/kg, ip measured 2 hrs post pilocarpine challenge; type: organism-based; parameters: dose 600 mg/kg, route intraperitoneal; details: in vivo; method in brief: as §1
# Rattus norvegicus [17] = assay: Acute toxicity in albino Sprague-Dawley rat pilocarpine-induced status prevention model at 300 mg/kg, ip measured 4 hrs post pilocarpine challenge; type: organism-based; parameters: dose 300 mg/kg, route intraperitoneal; details: in vivo; method in brief: as §1
# Mus musculus [18] = assay: Anticonvulsant activity in albino CF-1 mouse assessed as protection against 6 Hz psychomotor seizure at 100 mg/kg, ip after 1 hr by minimal clonic seizure test; type: functional; details: route intraperitoneal; method in brief: as §3
# Rattus norvegicus [19] = assay: Acute toxicity in albino Sprague-Dawley rat pilocarpine-induced status prevention model at 300 mg/kg, ip measured 0.25 hrs post pilocarpine challenge; type: organism-based; parameters: dose 300 mg/kg, route intraperitoneal; details: in vivo; method in brief: as §1
# Rattus norvegicus [20] = assay: Acute toxicity in albino Sprague-Dawley rat pilocarpine-induced status prevention model at 600 mg/kg, ip measured 4 hrs post pilocarpine challenge; type: organism-based; parameters: dose 600 mg/kg, route intraperitoneal; details: in vivo; method in brief: as §1
# Mus musculus [21] = assay: Anticonvulsant activity in albino CF-1 mouse assessed as protection against 6 Hz psychomotor seizure at 100 mg/kg, ip after 0.5 hrs by minimal clonic seizure test; type: functional; details: route intraperitoneal; method in brief: as §3
# Mus musculus [22] = assay: Anticonvulsant activity in albino CF-1 mouse assessed as protection against 6 Hz psychomotor seizure at 100 mg/kg, ip after 2 hrs by minimal clonic seizure test; type: functional; details: route intraperitoneal; method in brief: as §3
# Rattus norvegicus [23] = assay: Acute toxicity in albino Sprague-Dawley rat pilocarpine-induced status prevention model at 100 mg/kg, ip measured 0.25 hrs post pilocarpine challenge; type: organism-based; parameters: dose 100 mg/kg, route intraperitoneal; details: in vivo; method in brief: as §1
smiles,measurement,setting,value
Cc1cc(Oc2ccc(/C=N/NC(=S)Nc3ccc(Br)cc3)cc2)ccc1Cl,Activity,Rattus norvegicus [1],Non-toxic
same,Activity,Mus musculus [2],Non-toxic
same,logP at 24 h,[3],7.89
same,Activity,Mus musculus [4],Active
same,Activity,Rattus norvegicus [5],Non-toxic
same,Activity,Rattus norvegicus [6],Non-toxic
same,Activity,Rattus norvegicus [7],Non-toxic
same,Activity,Rattus norvegicus [8],Non-toxic
same,Activity,Rattus norvegicus [9],Non-toxic
same,Activity,Mus musculus [10],inactive
same,Activity,Rattus norvegicus [11],Non-toxic
same,Activity,Mus musculus [12],Non-toxic
same,Activity,Rattus norvegicus [13],Non-toxic
same,Activity,Rattus norvegicus [14],Non-toxic
same,Activity,Rattus norvegicus [15],Non-toxic
same,Activity,Rattus norvegicus [16],Non-toxic
same,Activity,Rattus norvegicus [17],Non-toxic
same,Activity,Mus musculus [18],50%
same,Activity,Rattus norvegicus [19],Non-toxic
same,Activity,Rattus norvegicus [20],Non-toxic
same,Activity,Mus musculus [21],75%
same,Activity,Mus musculus [22],50%
same,Activity,Rattus norvegicus [23],Non-toxic
